Key:
Format in all cases: binding
pPorA-C24 = settings: subconductance pores; R6 1 µM cis; R9 0.5 µM; 150 mM KCl, pH 7.4
gpPorA = experiment: Single-channel recording of peptide interaction/translocation with gpPorA; settings: for discrimination of R4 and R9 in competitive blocking: R4 10 µM, cis and R9 100 nM, 150 mM KCl
pPorA-A24 = experiment: Single-channel recording of peptide interaction with pPorA-A24
Procedure, shortened: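 Single pores in planar lipid bilayers formed on an aperture prepainted with hexadecane in n-pentane (5 mg mL−1). Test peptide added to the cis side in 0.15 M KCl, 10 mM HEPES, pH 7.4, recorded at −5 and −20 mV. Current was digitally filtered at 4 and 7 kHz with an 8-pole Bessel filter. τoff came from dwell-time histograms.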

pPorA-K24 = experiment: Single-channel recording of peptide interaction with pPorA-K24; settings: for ion current blockages: cis, 0.15 M KCl, pH 7.4
[1] = 0.5 μM, cis, negative voltages, 0.15 M KCl, pH 7.4
[2] = 0.5 μM, trans, +10 mV to +35 mV, 0.15 M KCl, pH 7.4

Substance: hexaarginine [R6]
- ion current blockages (pPorA-C24): combination of strong and weak ion current blockages
- blockage events (gpPorA; 0.5 μM, cis, above −25 mV, 0.15 M KCl, pH 7.4): not resolved accurately
- blockage events (gpPorA; 0.5 μM, cis, higher positive voltages, 0.15 M KCl, pH 7.4): no blockage events were observed
- ion current blockage (block) (gpPorA; [1]): 100%
- frequency of blockage events (gpPorA; 0.5 μM, cis, −5 mV to −25 mV, 0.15 M KCl, pH 7.4): decreased with an increase in the voltage
- ion current blockages (gpPorA; 0.5 μM, trans, 0.15 M KCl, pH 7.4): time-resolved ion current blockages
- asymmetry in peptide binding/translocation between cis and trans sides (gpPorA; 0.5 μM, 0.15 M KCl, pH 7.4): no significant asymmetry
- Kd (gpPorA; read-out: KDcis, cis, −10 mV, 0.15 M KCl, pH 7.4): 5.19 µM

Substance: nonaarginine [R9]
- ion current blockages (pPorA-C24): combination of strong and weak ion current blockages
- ion current blockages (gpPorA; 0.5 μM, cis, above +40 mV, 0.15 M KCl, pH 7.4): less frequent ion current blockages
- frequency of ion current blockages (gpPorA; 0.5 μM, cis, above −40 mV, 0.15 M KCl, pH 7.4): considerably reduced
- ion current blockage (block) (gpPorA; [1]): 100%
- ion current blockages (gpPorA; 0.5 μM, cis, pH 7.4, 0.15 M KCl, compared with pH 4.5): voltage-dependent well-defined ion current blockages
- ion current blockages (gpPorA; 0.5 μM, cis, −5 mV, −10 mV and −15 mV, pH 4.5, citrate buffer, 0.15 M KCl): short-lived, less frequent ion current blockages
- pore state on peptide addition (gpPorA; 0.5 μM, cis, −5 mV, 0.15 M KCl, pH 7.4): predominantly remained closed
- voltage dependence of kon and koff (gpPorA; 0.5 μM, cis, −10 mV to −35 mV, 0.15 M KCl, pH 7.4): increased with the voltage
- ion current blockages (gpPorA; 0.5 μM, cis, −20 mV and −25 mV, pH 4.5, citrate buffer, 0.15 M KCl): no prominent blockage events
- ion current blockage (block) (gpPorA; [2]): 100%
- voltage dependence of kon and koff (gpPorA; [2]): an increase in the kon and koff
- τoff (gpPorA; 0.5 μM, trans, +10 mV, 0.15 M KCl, 10 mM HEPES, pH 7.4, n = 3): 35 ± 3 ms
- ion current blockages against the electrophoretic pulling (gpPorA; 0.5 μM, trans, negative voltages, 0.15 M KCl, pH 7.4): ion current blockages against the electrophoretic pulling was observed
- asymmetry in peptide binding/translocation between cis and trans sides (gpPorA; 0.5 μM, 0.15 M KCl, pH 7.4): well-defined asymmetry
- ion current blockages (gpPorA; 1 μM, cis, added after D9 to the same pores, 0.15 M KCl, pH 7.4): voltage-dependent intense blockage events
- τoff (gpPorA; 100 μM, cis, −10 mV, 1 M KCl, 10 mM HEPES, pH 7.4, n = 3): 0.14 ± 0.02 ms
- ion current blockage (block) (gpPorA; 100 μM, cis, −10 mV, 1 M KCl, pH 7.4): ~70%
- ion current blockages (gpPorA; 100 μM, cis, −20 mV, −30 mV and −50 mV, 1 M KCl, pH 7.4): less frequent to unresolved ion current blockages
- discrimination of R4 and R9 in competitive blocking (gpPorA; cis, −20 mV and −25 mV, pH 7.4): discriminated based on τoff
- ion current blockages (pPorA-A24; 0.5 μM, cis, −5 mV to −20 mV, 0.15 M KCl, pH 7.4): ion current blockages exclusively at negative voltages
- binding affinity (pPorA-A24; directly formed pPorA compared to self-assembled gpPorA): less affinity

Substance: nonaaspartate [D9]
- ion current blockages (pPorA-K24; 0.5 μM): did not produce defined ion current blockages
- ion current blockages (pPorA-K24; 10 μM, +50 mV): very short, less frequent ion current blockage
- ion current blockages (pPorA-K24; 10 μM, negative voltages): no ion current blockages were observed
- binding affinity (pPorA-K24; compared with R9 binding to cation-selective gpPorA (C24)): weak D9 peptide binding
- ion current blockages (gpPorA; 100 μM, cis, different peptide concentrations and voltages, 0.15 M KCl, pH 7.4): did not produce any ion current blockages

Substance: tetraarginine [R4]
- binding to pore (gpPorA; 10 μM, cis/trans, 0.15 M KCl, pH 7.4): weak electrostatic binding
- frequency of the blockage events (gpPorA; 10 μM, cis, negative voltages to −75 mV, 0.15 M KCl, pH 7.4): increased with the voltage
- ion current blockages (gpPorA; 10 μM, cis, positive voltages, 0.15 M KCl, pH 7.4): No peptide-induced ion current blockages were detected
- ion current blockages (gpPorA; 10 μM, cis, −25 mV, 0.15 M KCl, pH 7.4): occasional ion current blockages
- τoff (mean dwell time of blocking) (gpPorA; 10 μM, cis, −75 mV, 0.15 M KCl, 10 mM HEPES, pH 7.4, n = 3): 165 ± 15 μs
- ion current blockages (gpPorA; 10 μM, trans, higher positive voltages, 0.15 M KCl, pH 7.4): short, less frequent blockage events
- discrimination of R4 and R9 in competitive blocking (gpPorA; cis, −20 mV and −25 mV, pH 7.4): discriminated based on τoff

Source: PMC8178987 (Chemical Science, 2020)
